Assay results: paper PMC11740227 (FASEB journal : official publication of the Federation of …, 2023)

Experiments:
[1] = system: mouse Trp53KO thymic lymphoma cells; experiment: Proliferation, viability and cell death of cultured thymic lymphoma cells; format: cell-based
Molt4E6 cells [2] = experiment: Cell death by trypan blue exclusion in Molt4E6 cells; format: cell-based, human; settings: for cell death: Molt4E6 cells, 24 h of treatment
Molt4E6 cells [3] = experiment: Caspase activation by Western blot in Molt4E6 cells; format: cell-based, human; settings: 6 h of treatment
Jurkat cells = experiment: Cell death by trypan blue exclusion in Jurkat cells with Bak knockdown; format: cell-based, human; settings: Jurkat sgRNA BakA and BakB vs control cells, 24 h of treatment
[4] = Pharmacokinetics of PF543 in wildtype mice, IP dosing; format: in vivo, mouse; settings: after IP administration in mice
[5] = format: in vitro ADME; settings: mouse
WT mice [6] = experiment: Tolerability of IP dosing in the PK study; format: in vivo; settings: 100 mg/kg IP
S1P levels in blood = experiment: Blood sphingolipid analysis by LC MS/MS after PF543 administration; format: in vivo, mouse; settings: 10 mg/kg of body weight, 2 h after IP injection, vs vehicle
Trp53KO thymic lymphoma [7] = experiment: Thymic lymphoma growth in Trp53KO mice by ultrasound imaging; format: in vivo, mouse; settings: 10 mg/kg BID IP for 10 days, compared to vehicle
Trp53KO thymic lymphoma [8] = experiment: Cleaved caspase 3 immunohistochemistry of tumor tissue; format: in vivo, mouse; settings: Trp53KO mice, day 10 after treatment initiation, compared to vehicle
How it was run: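 Male Trp53KO mice with ultrasound-detected thymic lymphoma (100–150 mm3) received vehicle or test compound, 10 mg/kg IP twice daily (suspension in 1% HPMC/PBS), and tumors were taken at day 10. Sections were stained overnight at 4°C with anti-cleaved caspase-3 (1:200), then biotinylated anti-rabbit, DAB/H2O2 and hematoxylin counterstain. Positive cells counted in ten 20× fields per sample, expressed per mm2; three mice per condition.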

[9] = system: mouse Trp53KO thymic lymphoma cells; experiment: Sphingolipid levels in cultured cells by LC MS/MS; format: cell-based; settings: PF543 0.5 μM
[10] = system: lymphocytes isolated from WT thymus; experiment: Viability of WT lymphocytes; format: cell-based, mouse
WT mice [11] = settings: mouse, in vivo, ip, 10 mg/kg

For ZVAD, the “protection from PF543-induced cell death” value ([1]; pan-caspase inhibitor with PF543, Trp53KO thymic lymphoma cells) was “partially protected” and the “inhibition of Sph-induced cell death” value (Molt4E6 cells [2]; ZVAD 40 μM pre-treatment 1 h, then 3 μM D-erythro-Sph, 24 h) was “significantly inhibited”.
For `CCCCCCCCCCCCC/C=C/[C@@H](O)[C@@H](N)CO` [Sph, sphingosine], the cell death (Molt4E6 cells [2]) was “caused cell death”, the caspase activation (Molt4E6 cells [3]) was “activation of caspases” and the “Sph-induced cell death after knockdown of Bak” value (Jurkat cells) was “significantly protected”.
In the case of `CCCC[C@@H](C)[C@@H](OC(=O)C[C@@H](CC(=O)O)C(=O)O)[C@H](C[C@@H](C)C[C@H](O)CCCC[C@@H](O)C[C@H](O)[C@H](C)N)OC(=O)C[C@@H](CC(=O)O)C(=O)O` [FB1], the “protection from Sph-induced cell death” value (Molt4E6 cells [2]; FB1 25 μM pre-treatment 1 h, then 3 μM D-erythro-Sph, 24 h) is reported as “did not protect”.
With `Cc1cc(CS(=O)(=O)c2ccccc2)cc(OCc2ccc(CN3CCC[C@@H]3CO)cc2)c1` [PF543] the “half-life (T1/2)” value [4] was ~ 4 h, the plasma protein binding [5] was 94 % bound and the “tolerability of IP dosing” value (WT mice [6]) was “not tolerated”. The “S1P levels in blood” value (S1P levels in blood) was “decreased”, the “tumor growth (tumor size by ultrasound)” value (Trp53KO thymic lymphoma [7]) was “significant inhibition” and the “number of cleaved caspase 3 positive cells in tumor samples” value (Trp53KO thymic lymphoma [8]) was “significantly higher”. The proliferation over time ([1]; PF543 0.5 μM, low-serum medium, counted every day for 4 days, CCK-8 at day 2) was “significantly decreased”, the cell death ([1]; Trp53KO thymic lymphoma cells treated with PF543) was “resulted in cell death” and the “survival of cells in culture” value ([1]; mouse Trp53KO lymphoma cells) was “reduced survival”. For the same compound, the “Sph levels in cells” value [9] was “significantly increased”, the “total Cer levels in cells” value [9] was “significantly increased” and the “cell viability over time” value [10] was “did not affect cell viability”. The “liver function (liver enzymes in blood)” value (WT mice [11]) was “did not significantly impact” and the “number of total white cells and lymphocytes in blood” value (WT mice [11]) was “no decrease”.
For `CCCCCCCCCCCCC/C=C/[C@H](O)[C@H](N)CO` [L-erythro-Sph], the cell death (Molt4E6 cells [2]) was “did not induce cell death” and the caspase activation (Molt4E6 cells [3]) was “did not induce cell death or caspase activation”.
